According to ChEMBL document CHEMBL1123550, “Synthesis and biological activity of benzothiazolo[3,2-a]quinolone antibacterial agents” (1986):
Values after ≈ are worked out from the molar mass of the structure shown.

Key:
[1] = test system: Pseudomonas aeruginosa; test: Compound was tested in vitro for antibiotic activity against the bacteria Pseudomonas aeruginosa K799/WT; assay type: functional
In short: (§1)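 Overnight cultures were grown in brain-heart infusion broth at 36 °C. The compound was diluted twofold in brain-heart infusion agar over a range of 200 to 0.005 µg/mL (final). Each plate received about 10⁴ organisms and was incubated at 36 °C for 18 h. The MIC was taken as the lowest concentration giving no visible growth.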

[2] = test system: Enterococcus faecium; test: The compound was tested in vitro for antibiotic activity against […] ATCC 8043; assay type: functional; in short: as §1
[3] = test system: Staphylococcus aureus; test: The compound was tested in vitro for antibiotic activity against Staphylococcus aureus 686B; assay type: functional; in short: as §1
[4] = test system: Escherichia coli; test: Compound was tested in vitro for antibiotic activity against the bacteria Escherichia coli juhl; assay type: functional; in short: as §1
[5] = test system: Staphylococcus aureus; test: The compound was tested in vitro for antibiotic activity against Staphylococcus aureus ATCC 6538P; assay type: functional; in short: as §1
[6] = test system: Streptococcus pyogenes; test: The compound was tested in vitro for antibiotic activity against Streptococcus pyogenes 930
[7] = test system: Pseudomonas aeruginosa; test: Compound was tested in vitro for antibiotic activity against the bacteria Pseudomonas aeruginosa 5007; assay type: functional; in short: as §1
[8] = test system: Acinetobacter; test: Compound was tested in vitro for antibiotic activity against the bacteria Acinetobacter sp. CMX669; assay type: functional; in short: as §1
[9] = test system: Staphylococcus epidermidis; test: The compound was tested in vitro for antibiotic activity against Staphylococcus epidermidis 3519; assay type: functional; in short: as §1
[10] = test system: Klebsiella aerogenes; test: Compound was tested in vitro for antibiotic activity against bacteria Enterobacter aerogenes ATCC 13048; assay type: functional; in short: as §1
[11] = test system: Klebsiella pneumoniae; test: Compound was tested in vitro for antibiotic activity against the bacteria Klebsiella pneumoniae 8045; assay type: functional; in short: as §1

Row | MIC [1] [µg/mL] | MIC [2] [µg/mL] | MIC [3] [µg/mL] | MIC [4] [µg/mL] | MIC [5] [µg/mL] | MIC [6] [µg/mL] | MIC [7] [µg/mL] | MIC [8] [µg/mL] | MIC [9] [µg/mL] | MIC [10] [µg/mL] | MIC [11] [µg/mL] | SMILES
1 | > 100 | 6.2 (≈ 14.1 µM) | 0.2 (≈ 0.455 µM) | 6.2 (≈ 14.1 µM) | 0.2 (≈ 0.455 µM) | 3.1 (≈ 7.05 µM) | > 100 | 6.2 (≈ 14.1 µM) | 0.39 (≈ 0.887 µM) | > 100 | 1.56 (≈ 3.55 µM) | CC(=O)N1CCN(c2cc3c(cc2F)c(=O)c(C(=O)O)c2sc4ccccc4n23)CC1
2 | – | – | – | – | – | 50 (≈ 126 µM) | – | – | – | – | – | Cc1ccccc1-n1cc(C(=O)O)c(=O)c2cc(F)c(N3CCN(C)CC3)cc21
3 | 1.56 (≈ 3.93 µM) | 0.78 (≈ 1.96 µM) | 0.39 (≈ 0.981 µM) | 0.2 (≈ 0.503 µM) | 0.39 (≈ 0.981 µM) | 0.78 (≈ 1.96 µM) | 1.56 (≈ 3.93 µM) | 0.39 (≈ 0.981 µM) | 0.39 (≈ 0.981 µM) | 0.78 (≈ 1.96 µM) | 0.2 (≈ 0.503 µM) | O=C(O)c1c(=O)c2cc(F)c(N3CCNCC3)cc2n2c1sc1ccccc12
4 | – | – | – | – | – | > 100 | – | – | – | – | – | Cc1cccc(C)c1-n1cc(C(=O)O)c(=O)c2cc(F)c(N3CCN(C)CC3)cc21
5 | 6.2 (≈ 15.1 µM) | 1.56 (≈ 3.79 µM) | 0.39 (≈ 0.948 µM) | 0.78 (≈ 1.9 µM) | 0.39 (≈ 0.948 µM) | 1.56 (≈ 3.79 µM) | 6.2 (≈ 15.1 µM) | 0.39 (≈ 0.948 µM) | 0.78 (≈ 1.9 µM) | 1.56 (≈ 3.79 µM) | 0.39 (≈ 0.948 µM) | CN1CCN(c2cc3c(cc2F)c(=O)c(C(=O)O)c2sc4ccccc4n23)CC1
6 | – | – | – | – | – | 3.1 (≈ 8.13 µM) | – | – | – | – | – | CN1CCN(c2cc3c(cc2F)c(=O)c(C(=O)O)cn3-c2ccccc2)CC1
7 | > 100 | 6.2 (≈ 13.7 µM) | 0.39 (≈ 0.86 µM) | 6.2 (≈ 13.7 µM) | 0.39 (≈ 0.86 µM) | 3.1 (≈ 6.84 µM) | > 100 | 0.1 (≈ 0.221 µM) | 0.39 (≈ 0.86 µM) | 12.5 (≈ 27.6 µM) | 1.56 (≈ 3.44 µM) | CCC(=O)N1CCN(c2cc3c(cc2F)c(=O)c(C(=O)O)c2sc4ccccc4n23)CC1

Row | SMILES | MIC [1] [µg/mL] | MIC [2] [µg/mL] | MIC [3] [µg/mL] | MIC [4] [µg/mL] | MIC [5] [µg/mL] | MIC [6] [µg/mL] | MIC [7] [µg/mL] | MIC [8] [µg/mL] | MIC [9] [µg/mL] | MIC [10] [µg/mL] | MIC [11] [µg/mL]
8 | O=C(O)c1cn(-c2ccccc2)c2cc(N3CCNCC3)c(F)cc2c1=O | – | – | – | – | – | 1.56 (≈ 4.25 µM) | – | – | 0.78 (≈ 2.12 µM) | – | –
9 | CCn1cc(C(=O)O)c(=O)c2cc(F)c(N3CCNCC3)cc21 [NORFLOXACIN] | – | – | – | – | – | 3.1 (≈ 9.71 µM) | – | – | – | – | –
